Data published in ChEMBL document CHEMBL1687778, “Genetic determinants involved in the susceptibility of Pseudomonas aeruginosa to beta-lactam antibiotics” (2010).
≈ marks a conversion by molar mass, not a printed value.

What was measured:
[1] = tested on: Pseudomonas aeruginosa; test: Antimicrobial activity against wild type Pseudomonas aeruginosa PA14 by Etest method; assay type: functional
Procedure, shortened: (§1)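 Etest MIC. Overnight LB cultures at 37°C were diluted in sterile 0.85% NaCl to about 1 × 10^7 CFU/ml. 100 µl was spread on Mueller-Hinton agar, one strip was placed per plate, and plates were incubated at 37°C for 18 h. Equal cell numbers were seeded per plate, and results were verified in triplicate. PA14 wild type was included in each set as a susceptibility control.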

[2] = tested on: Pseudomonas aeruginosa; test: Antimicrobial activity against Pseudomonas aeruginosa PA14 PA0958 harboring oprD mutant gene by Etest method; assay type: functional
Procedure, shortened: (§2)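 Overnight LB cultures (37°C) diluted in sterile 0.85% NaCl to about 1 × 10^7 CFU/ml. 100 µl spread on Mueller-Hinton agar, one Etest strip per plate, 18 h at 37°C. Ceftazidime, imipenem and meropenem tested. Wild-type PA14 plate included in each set. Each mutant verified in triplicate.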

[3] = tested on: Pseudomonas aeruginosa; test: Antimicrobial activity against Pseudomonas aeruginosa PA14 PA1348 harboring mutation in conserved hypothetical protein by Etest method; assay type: functional; procedure, shortened: as §2
[4] = tested on: Pseudomonas aeruginosa; test: Antimicrobial activity against Pseudomonas aeruginosa PA14 PA14_15600 harboring mutation in conserved hypothetical protein by Etest method; assay type: functional; procedure, shortened: as §2
[5] = tested on: Pseudomonas aeruginosa; test: Antimicrobial activity against Pseudomonas aeruginosa PA14 PA14_43090 harboring mutation in hypothetical protein by Etest method; assay type: functional; procedure, shortened: as §2
[6] = tested on: Pseudomonas aeruginosa; test: Antimicrobial activity against Pseudomonas aeruginosa PA14 PA2487 harboring mutation in hypothetical protein by Etest method; assay type: functional; procedure, shortened: as §2
[7] = tested on: Pseudomonas aeruginosa; test: Antimicrobial activity against Pseudomonas aeruginosa PA14 PA2621 harboring clpS mutant gene by Etest method; assay type: functional; procedure, shortened: as §2
[8] = tested on: Pseudomonas aeruginosa; test: Antimicrobial activity against Pseudomonas aeruginosa PA14 PA2797 harboring mutation in putative anti-anti-sigma factor by Etest method; assay type: functional; procedure, shortened: as §2
[9] = tested on: Pseudomonas aeruginosa; test: Antimicrobial activity against Pseudomonas aeruginosa PA14 PA3141 harboring wbpM mutant gene by Etest method; assay type: functional; procedure, shortened: as §2
[10] = tested on: Pseudomonas aeruginosa; test: Antimicrobial activity against Pseudomonas aeruginosa PA14 PA3667 harboring mutation in putative cysteine sulfinate desulfinase by Etest method; assay type: functional; procedure, shortened: as §1
[11] = tested on: Pseudomonas aeruginosa; test: Antimicrobial activity against Pseudomonas aeruginosa PA14 PA4109 harboring ampR mutant gene by Etest method; assay type: functional; procedure, shortened: as §1
[12] = tested on: Pseudomonas aeruginosa; test: Antimicrobial activity against Pseudomonas aeruginosa PA14 PA4748 harboring tpiA mutant gene by Etest method; assay type: functional; procedure, shortened: as §1
[13] = tested on: Pseudomonas aeruginosa; test: Antimicrobial activity against Pseudomonas aeruginosa PA14 PA5002 harboring mutation in hypothetical protein by Etest method; assay type: functional; procedure, shortened: as §1
[14] = tested on: Pseudomonas aeruginosa; test: Antimicrobial activity against Pseudomonas aeruginosa PA14 PA5003 harboring mutation in conserved hypothetical protein by Etest method; assay type: functional; procedure, shortened: as §1
[15] = tested on: Pseudomonas aeruginosa; test: Antimicrobial activity against Pseudomonas aeruginosa PA14 PA5192 harboring pckA mutant gene by Etest method; assay type: functional; procedure, shortened: as §1
[16] = tested on: Pseudomonas aeruginosa; test: Antimicrobial activity against Pseudomonas aeruginosa PA14 PA0402 harboring pyrB mutant gene by Etest method; assay type: functional; procedure, shortened: as §2
[17] = tested on: Pseudomonas aeruginosa; test: Antimicrobial activity against Pseudomonas aeruginosa PA14 PA0764 harboring mucB mutant gene by Etest method; assay type: functional; procedure, shortened: as §2
[18] = tested on: Pseudomonas aeruginosa; test: Antimicrobial activity against Pseudomonas aeruginosa PA14 PA0766 harboring mucD mutant gene by Etest method; assay type: functional; procedure, shortened: as §2
[19] = tested on: Pseudomonas aeruginosa; test: Antimicrobial activity against Pseudomonas aeruginosa PA14 PA0770 harboring rnc mutant gene by Etest method; assay type: functional; procedure, shortened: as §2
[20] = tested on: Pseudomonas aeruginosa; test: Antimicrobial activity against Pseudomonas aeruginosa PA14 PA1011 harboring mutation in putative lipoprotein by Etest method; assay type: functional; procedure, shortened: as §2
[21] = tested on: Pseudomonas aeruginosa; test: Antimicrobial activity against Pseudomonas aeruginosa PA14 PA14_59780 harboring rcsC mutant gene by Etest method; assay type: functional; procedure, shortened: as §2
[22] = tested on: Pseudomonas aeruginosa; test: Antimicrobial activity against Pseudomonas aeruginosa PA14 PA1483 harboring cycH mutant gene by Etest method; assay type: functional; procedure, shortened: as §2
[23] = tested on: Pseudomonas aeruginosa; test: Antimicrobial activity against Pseudomonas aeruginosa PA14 PA2615 harboring ftsK mutant gene by Etest method; assay type: functional; procedure, shortened: as §2
[24] = tested on: Pseudomonas aeruginosa; test: Antimicrobial activity against Pseudomonas aeruginosa PA14 PA3050 harboring pyrD mutant gene by Etest method; assay type: functional; procedure, shortened: as §2
[25] = tested on: Pseudomonas aeruginosa; test: Antimicrobial activity against Pseudomonas aeruginosa PA14 PA3433 harboring mutation in putative transcriptional regulator, LysR family by Etest method; assay type: functional; procedure, shortened: as §1
[26] = tested on: Pseudomonas aeruginosa; test: Antimicrobial activity against Pseudomonas aeruginosa PA14 PA3800 harboring mutation in conserved hypothetical protein by Etest method; assay type: functional; procedure, shortened: as §1
[27] = tested on: Pseudomonas aeruginosa; test: Antimicrobial activity against Pseudomonas aeruginosa PA14 PA3818 harboring suhB mutant gene by Etest method; assay type: functional; procedure, shortened: as §1
[28] = tested on: Pseudomonas aeruginosa; test: Antimicrobial activity against Pseudomonas aeruginosa PA14 PA4088 harboring mutation in putative aminotransferase by Etest method; assay type: functional; procedure, shortened: as §1
[29] = tested on: Pseudomonas aeruginosa; test: Antimicrobial activity against Pseudomonas aeruginosa PA14 PA4745 harboring nusA mutant gene by Etest method; assay type: functional; procedure, shortened: as §1
[30] = tested on: Pseudomonas aeruginosa; test: Antimicrobial activity against Pseudomonas aeruginosa PA14 PA5130 harboring mutation in putative rhodanese-like domain protein by Etest method; assay type: functional; procedure, shortened: as §1
[31] = tested on: Pseudomonas aeruginosa; test: Antimicrobial activity against Pseudomonas aeruginosa PA14 PA5366 harboring pstB mutant gene by Etest method; assay type: functional; procedure, shortened: as §1
[32] = tested on: Pseudomonas aeruginosa; test: Antimicrobial activity against Pseudomonas aeruginosa PA14 PA14_23430 harboring mutation in putative heparinase by Etest method; assay type: functional; procedure, shortened: as §2
[33] = tested on: Pseudomonas aeruginosa PAO1; test: Activity of Beta-lactamase in Pseudomonas aeruginosa PAO1 PA3047 harboring dacB mutant gene assessed as nitrocefin hydrolysis per mg of protein by spectrophotometry
Procedure, shortened: (§3)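 Cells grown to OD600 1.0, pelleted and resuspended in 0.1 M KH2PO4-Na2HPO4 pH 7.0. Crude extract made by two freeze-thaw cycles plus sonication on ice. β-Lactamase read as absorbance change at 485 nm with 50 µM nitrocefin in the same pH 7.0 phosphate buffer. Extract protein measured by BCA against a bovine serum albumin standard.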

[34] = tested on: Pseudomonas aeruginosa PA14; test: Activity of Beta-lactamase in Pseudomonas aeruginosa PA14 PA3047 harboring complemented dacB mutant gene assessed as nitrocefin hydrolysis per mg of protein by spectrophotometry; procedure, shortened: as §3
[35] = tested on: Pseudomonas aeruginosa PAO1; test: Activity of Beta-lactamase in Pseudomonas aeruginosa PAO1 PA4020 harboring mpl mutant gene assessed as nitrocefin hydrolysis per mg of protein by spectrophotometry; procedure, shortened: as §3
[36] = tested on: Pseudomonas aeruginosa PAO1; test: Activity of Beta-lactamase in Pseudomonas aeruginosa PAO1 PA4109 harboring ampR mutant gene assessed as nitrocefin hydrolysis per mg of protein by spectrophotometry; procedure, shortened: as §3
[37] = tested on: Pseudomonas aeruginosa PA14; test: Activity of Beta-lactamase in Pseudomonas aeruginosa PA14 PA4522 harboring ampD mutant gene assessed as nitrocefin hydrolysis per mg of protein by spectrophotometry; procedure, shortened: as §3
[38] = tested on: Pseudomonas aeruginosa PAO1; test: Activity of Beta-lactamase in Pseudomonas aeruginosa PAO1 PA4522 harboring ampD mutant gene assessed as nitrocefin hydrolysis per mg of protein by spectrophotometry; procedure, shortened: as §3

Compound: C[C@@H](O)[C@H]1C(=O)N2C(C(=O)O)=C(S[C@@H]3CN[C@H](C(=O)N(C)C)C3)[C@H](C)[C@H]12 [MEROPENEM]
- MIC [1]: 0.125 µg/mL (≈ 0.326 µM)
- MIC [2]: 1 µg/mL (≈ 2.61 µM)
- MIC [3]: 0.5 µg/mL (≈ 1.3 µM)
- MIC [4]: 0.125 µg/mL (≈ 0.326 µM)
- MIC [5]: 0.125 µg/mL (≈ 0.326 µM)
- MIC [6]: 0.125 µg/mL (≈ 0.326 µM)
- MIC [7]: 0.19 µg/mL (≈ 0.495 µM)
- MIC [8]: 0.094 µg/mL (≈ 0.245 µM)
- MIC [9]: 0.125 µg/mL (≈ 0.326 µM)
- MIC [10]: 0.125 µg/mL (≈ 0.326 µM)
- MIC [11]: 0.125 µg/mL (≈ 0.326 µM)
- MIC [12]: 0.25 µg/mL (≈ 0.652 µM)
- MIC [13]: 0.094 µg/mL (≈ 0.245 µM)
- MIC [14]: 0.25 µg/mL (≈ 0.652 µM)
- MIC [15]: 0.25 µg/mL (≈ 0.652 µM)
- MIC [16]: 0.125 µg/mL (≈ 0.326 µM)
- MIC [17]: 0.125 µg/mL (≈ 0.326 µM)
- MIC [18]: 0.125 µg/mL (≈ 0.326 µM)
- MIC [19]: 0.047 µg/mL (≈ 0.123 µM)
- MIC [20]: 0.19 µg/mL (≈ 0.495 µM)
- MIC [21]: 0.125 µg/mL (≈ 0.326 µM)
- MIC [22]: 0.125 µg/mL (≈ 0.326 µM)
- MIC [23]: 0.064 µg/mL (≈ 0.167 µM)
- MIC [24]: 0.094 µg/mL (≈ 0.245 µM)
- MIC [25]: 0.125 µg/mL (≈ 0.326 µM)
- MIC [26]: 0.125 µg/mL (≈ 0.326 µM)
- MIC [27]: 0.064 µg/mL (≈ 0.167 µM)
- MIC [28]: 0.125 µg/mL (≈ 0.326 µM)
- MIC [29]: 0.125 µg/mL (≈ 0.326 µM)
- MIC [30]: 0.125 µg/mL (≈ 0.326 µM)
- MIC [31]: 0.125 µg/mL (≈ 0.326 µM)
- MIC [32]: 0.125 µg/mL (≈ 0.326 µM)

Compound: CC(C)(O/N=C(\C(=O)N[C@@H]1C(=O)N2C(C(=O)[O-])=C(C[n+]3ccccc3)CS[C@H]12)c1csc(N)n1)C(=O)O [CEFTAZIDIME]
- MIC [1]: 0.75 µg/mL (≈ 1.37 µM)
- MIC [2]: 0.75 µg/mL (≈ 1.37 µM)
- MIC [3]: 1.5 µg/mL (≈ 2.74 µM)
- MIC [4]: 1.5 µg/mL (≈ 2.74 µM)
- MIC [5]: 2 µg/mL (≈ 3.66 µM)
- MIC [6]: 2 µg/mL (≈ 3.66 µM)
- MIC [7]: 4 µg/mL (≈ 7.32 µM)
- MIC [8]: 3 µg/mL (≈ 5.49 µM)
- MIC [9]: 2 µg/mL (≈ 3.66 µM)
- MIC [10]: 3 µg/mL (≈ 5.49 µM)
- MIC [11]: 4 µg/mL (≈ 7.32 µM)
- MIC [12]: 1.5 µg/mL (≈ 2.74 µM)
- MIC [13]: 1.5 µg/mL (≈ 2.74 µM)
- MIC [14]: 3 µg/mL (≈ 5.49 µM)
- MIC [15]: 0.5 µg/mL (≈ 0.915 µM)
- MIC [16]: 0.38 µg/mL (≈ 0.695 µM)
- MIC [17]: 0.75 µg/mL (≈ 1.37 µM)
- MIC [18]: 0.38 µg/mL (≈ 0.695 µM)
- MIC [19]: 0.5 µg/mL (≈ 0.915 µM)
- MIC [20]: 0.5 µg/mL (≈ 0.915 µM)
- MIC [21]: 0.38 µg/mL (≈ 0.695 µM)
- MIC [22]: 0.5 µg/mL (≈ 0.915 µM)
- MIC [23]: 0.25 µg/mL (≈ 0.457 µM)
- MIC [24]: 0.5 µg/mL (≈ 0.915 µM)
- MIC [25]: 0.5 µg/mL (≈ 0.915 µM)
- MIC [26]: 0.25 µg/mL (≈ 0.457 µM)
- MIC [27]: 0.5 µg/mL (≈ 0.915 µM)
- MIC [28]: 0.25 µg/mL (≈ 0.457 µM)
- MIC [29]: 0.75 µg/mL (≈ 1.37 µM)
- MIC [30]: 0.75 µg/mL (≈ 1.37 µM)
- MIC [31]: 0.75 µg/mL (≈ 1.37 µM)
- Activity [33]: 274 nmol/min
- Activity [34]: 3.8 nmol/min
- Activity [35]: 168 nmol/min
- Activity [36]: 111 nmol/min
- Activity [37]: 31 nmol/min
- Activity [38]: 74 nmol/min
- MIC [32]: 2 µg/mL (≈ 3.66 µM)
